Experimental data of several laboratories.
Protocols differ between the studies behind these lines.
Target: Insulin-like growth factor 1 receptor (IGF1R, Homo sapiens, UniProt P08069)

Structure (SMILES)	observed	action	method	concentration	measurement	result
Cn1cc(-c2cccc(N3CCc4c(sc5c4CC(C)(C)C5)C3=O)c2CO)cc(Nc2ccncn2)c1=O	enzyme activity	inhibitor	–	1 µM	inhibition	3%
CC(C)(C)c1cc(C=C(C#N)C#N)cc(Br)c1O	enzyme activity	inhibitor	–	0.5 µM	remaining activity	96.6%
Cc1nn(C)cc1-c1nc2c(N3CCN(Cc4ccc(Cl)cc4)CC3)c(Cl)cnc2[nH]1	binding	–	competition with immobilised ligand	1 µM	remaining binding	100%
Cn1cc(-c2cc(F)cc(N3CCn4c(cc5c4CCCC5)C3=O)c2CO)cc(Nc2ccc(N3CCN(C4COC4)CC3)cn2)c1=O	enzyme activity	inhibitor	–	0.1 µM	inhibition	4%
C#Cc1n[nH]c2c(-c3cn([C@@H](C)c4ccccc4)c(=O)[nH]c3=O)cc(F)cc12	enzyme activity	inhibitor	–	0.1 µM	inhibition	7.8%
COc1ncccc1-c1cnn2ccc(N3CCN(C(=O)OC(C)C)CC3)nc12	binding	–	competition with immobilised ligand	1 µM	remaining binding	100%
Cn1cncc1[C@](O)(COc1ccc(C#N)cc1-c1ccc(OC(F)(F)F)cc1)c1ccc(C#N)cc1	cell-free assay	–	competition with immobilised ligand	1 µM	remaining binding	92%
C#Cc1n[nH]c2c(-c3cn([C@@H](C)c4ccccn4)c(=O)[nH]c3=O)cc(F)cc12	enzyme activity	inhibitor	–	0.1 µM	inhibition	8.7%
O=c1[nH]c2ccccc2n1C1CCN(Cc2ccc(-c3[nH]c4cc5ncnc5cc4nc3-c3ccccc3)cc2)CC1	cell-free assay	–	–	0.5 µM	remaining signal	91.2%
Nc1ncc(-c2nc(N3CCOCC3)nc(N3CCOCC3)n2)c(C(F)F)n1	cell-free assay	–	competition with immobilised ligand	10 µM	remaining binding	78%
